Activity calls are given as the source filed them. The rule behind the calls is not given here. Bounds are passed on as bounds.

For experiment [1], the system named is HeLa. Put plainly: Antiproliferative activity against human HeLa cells after 48 hrs by SRB assay. It counts as functional, cell-based. For orientation: In SRB staining, fixed cells bind dye roughly in proportion to their protein.
Experiment [2] deals with HeLa. The experiment in a line: Stabilization of microtubule in human HeLa cells assessed as increase in cellular density of interphase microtubules at 50 uM after 18 hrs by immunofluoroescence analysis. It counts as cell-based. In short, it runs like this: (§1)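 HeLa cells in Basal Medium Eagle with 10% FBS and gentamicin, treated with vehicle or taccalonolide for 18 h. Interphase microtubules visualized by indirect immunofluorescence with a β-tubulin antibody and imaged by fluorescence microscopy. Microtubule density and bundling judged from representative images against vehicle-treated cells.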

Experiment [3] relates to HeLa. The experiment in a line: Stabilization of microtubule in human HeLa cells assessed as increase in cellular density of interphase microtubules at 10 uM after 18 hrs by immunofluoroescence analysis. It counts as cell-based. Summed up:
as §1

The test system of experiment [4] is HeLa. The experiment in a line: Antiproliferative activity against human HeLa cells. The format is functional, cell-based. Summed up:
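HeLa cells (ATCC) grown in Basal Medium Eagle with 10% FBS and 50 μg/mL gentamicin and exposed to compound for 48 h. Cells then TCA-fixed and stained with sulforhodamine B, with density read as absorbance at 560 nm. IC50 (50% inhibition of proliferation) taken ± SD from three independent experiments, each run in triplicate.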

In the case of `CC(=O)O[C@H]1C[C@H]2[C@H]([C@@H]3[C@@H](O)[C@@H]4[C@H]([C@H](C)C=C5OC(=O)[C@@](C)(O)[C@@]54C)[C@]31C)[C@@H](O)C(=O)[C@@]1(O)C[C@@H]3O[C@@H]3[C@H](OC(C)=O)[C@]21C`, the IC50 in experiment [1] was found to be 34.4 µM. The outcome in experiment [2] was Active.

With `CC(=O)O[C@@H]1[C@H]2[C@H]3[C@H]([C@H](OC(C)=O)[C@H](OC(C)=O)[C@]2(C)[C@@H]2[C@@H]1[C@]1(C)C(=C[C@H]2C)OC(=O)[C@@]1(C)O)[C@]1(C)[C@H](C[C@@H]2O[C@@H]2[C@@H]1OC(C)=O)C(=O)[C@@H]3O` [TACCALONOLIDE A], in experiment [1], 5.32 µM corresponded to half-maximal inhibition (IC50).

As to `CC(=O)O[C@H]1C[C@H]2[C@H]([C@@H]3[C@@H](O)[C@@H]4[C@H]([C@H](C)C=C5OC(=O)[C@@](C)(O)[C@@]54C)[C@]31C)[C@@H](O)C(=O)[C@H]1C[C@@H]3O[C@@H]3[C@H](O)[C@@]12C`, in experiment [3], the outcome was Active. In addition, the midpoint of inhibition in experiment [1], the IC50, lay at 1.5 µM.

The compound `CC(=O)O[C@@H]1[C@H]2[C@H]3[C@H]([C@H](OC(C)=O)[C@H](OC(C)=O)[C@]2(C)[C@H]2[C@H](C)[C@@H]4O[C@@]45OC(=O)[C@@](C)(O)[C@]5(C)[C@H]12)[C@]1(C)[C@H](C[C@@H]2O[C@@H]2[C@@H]1OC(C)=O)C(=O)[C@@H]3O` came in with an IC50 in experiment [4] of 0.023 µM.

In turn, `CC(=O)O[C@H]1C[C@H]2[C@H]([C@@H]3[C@H]4OC(=O)[C@@](C)(O)[C@@]5(C)C(=O)C[C@@H](C)[C@@H]([C@@H]45)[C@]31C)[C@@H](O)C(=O)[C@H]1C[C@@H]3O[C@@H]3[C@H](OC(C)=O)[C@@]12C` gave an IC50 in experiment [1] greater than 50 µM. The result in experiment [2] was inactive.

With `CC(=O)O[C@@H]1[C@H]2[C@@H]3[C@@H](O)C(=O)[C@H]4C[C@@H]5O[C@@H]5[C@H](OC(C)=O)[C@]4(C)[C@H]3C[C@H](OC(C)=O)[C@]2(C)[C@@H]2[C@@H]1[C@]1(C)C(=C[C@H]2C)OC(=O)[C@@]1(C)O` [TACCALONOLIDE E], half-maximal inhibition in experiment [1] (IC50) was put at 39.5 µM.

For `CC(=O)O[C@H]1[C@H]2[C@H]([C@@H]3[C@@H](O)[C@@H]4[C@H]([C@H](C)C=C5OC(=O)[C@@](C)(O)[C@@]54C)[C@@]3(C)[C@H]1OC(C)=O)[C@@H](O)C(=O)[C@H]1C[C@@H]3O[C@@H]3[C@H](OC(C)=O)[C@]21C` [TACCALONOLIDE B], the IC50 in experiment [1] amounted to 3.12 µM.

In experiment [1], `CC(=O)O[C@H]1C[C@H]2[C@H]([C@@H]3[C@@H](O)[C@@H]4[C@H]([C@H](C)C=C5OC(=O)[C@@](C)(O)[C@@]54C)[C@]31C)[C@@H](O)C(=O)[C@H]1C[C@@H]3O[C@@H]3[C@H](OC(C)=O)[C@@]12C` [TACCALONOLIDE N] displayed an IC50 of 8.5 µM.

In experiment [1], `CC(=O)O[C@H]1C[C@H]2[C@H]([C@@H]3[C@@H](O)[C@@H]4[C@H]([C@H](C)C=C5OC(=O)[C@@](C)(O)[C@@]54C)[C@]31C)[C@@H](O)C(=O)[C@@]1(O)C[C@@H]3O[C@@H]3[C@H](OC(=O)CC(C)C)[C@]21C` returned an IC50 of 2 µM. The outcome in experiment [2] was Active.

`CC(=O)O[C@H]1[C@H]2[C@H]([C@@H]3[C@H]4OC(=O)[C@@](C)(O)[C@@]5(C)C(=O)C[C@@H](C)[C@@H]([C@@H]45)[C@@]3(C)[C@H]1OC(C)=O)[C@@H](O)C(=O)[C@H]1C[C@@H]3O[C@@H]3[C@H](OC(C)=O)[C@]21C` had an IC50 in experiment [1] greater than 50 µM. Moreover, the result in experiment [2] was inactive.

On to `CC(=O)O[C@H]1[C@H]2[C@H]([C@@H]3[C@@H](O)[C@@H]4[C@H]([C@H](C)[C@@H]5O[C@@]56OC(=O)[C@@](C)(O)[C@]46C)[C@@]3(C)[C@H]1OC(C)=O)[C@@H](O)C(=O)[C@H]1C[C@@H]3O[C@@H]3[C@H](OC(C)=O)[C@]21C`, for which the IC50 in experiment [4] was found to be 0.0042 µM.

For `CC(=O)O[C@H]1[C@H]2[C@@H](C(=O)[C@H](O)[C@H]3C[C@@H]4O[C@@H]4[C@H](OC(C)=O)[C@]23C)[C@@H]2[C@@H](O)[C@@H]3[C@H]([C@H](C)C=C4OC(=O)[C@@](C)(O)[C@@]43C)[C@@]2(C)[C@H]1OC(C)=O`, in experiment [1], the IC50 stood at 49.2 µM.

A word on the IC50: it is the point on the concentration scale where inhibition reaches its midpoint. A low value points to greater potency.
